According to PubChem BioAssay AID463152 (The Scripps Research Institute Molecular Screening Center, 2010):

Biological target: Nuclear receptor ROR-alpha (Homo sapiens) (UniProt P35398)
Assay: RORA inhibitor potency, reporter decrease, dose response, RORA inverse agonist project, cell-based, luminescence, assay provider (AID 463152)
Details: HEK293T GAL4-RORa LBD luciferase reporter, 20 h
Method in brief: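 Test system: HEK293T with GAL4-RORα LBD and UAS-luciferase reporter; Timing: 20 h compound treatment; Detection: luciferase luminescence; Measure: IC50 from four-parameter fit of signal relative to DMSO; Control set: DMSO-treated wells as reference; Replicates: n of 8.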

Chain of Nuclear receptor ROR-alpha (Homo sapiens) (P35398 whole entry, looked up): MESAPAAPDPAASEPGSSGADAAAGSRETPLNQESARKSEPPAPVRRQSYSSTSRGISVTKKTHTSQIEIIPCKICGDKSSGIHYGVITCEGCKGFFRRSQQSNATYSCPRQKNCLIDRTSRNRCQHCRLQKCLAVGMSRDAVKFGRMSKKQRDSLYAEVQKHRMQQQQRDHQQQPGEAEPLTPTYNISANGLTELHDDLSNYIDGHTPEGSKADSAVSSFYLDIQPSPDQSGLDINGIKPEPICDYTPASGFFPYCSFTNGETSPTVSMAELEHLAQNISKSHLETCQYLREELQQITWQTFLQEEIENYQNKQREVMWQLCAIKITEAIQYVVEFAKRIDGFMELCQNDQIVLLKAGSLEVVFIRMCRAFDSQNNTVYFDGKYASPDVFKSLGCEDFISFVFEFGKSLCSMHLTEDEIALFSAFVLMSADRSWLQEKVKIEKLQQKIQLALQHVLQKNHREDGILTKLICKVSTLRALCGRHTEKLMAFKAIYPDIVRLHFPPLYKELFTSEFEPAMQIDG

IC50: 480 nM
SMILES: O=S(=O)(Nc1ccc(C(O)(C(F)(F)F)C(F)(F)F)cc1)c1cccs1
